# An excerpt weighted towards active compounds, which were near 2.9% of everything screened.
# Wee1 degr inh = inhibitors of human Wee1 degradation. reporter increase, % at 5 µM. 220,000 compounds, 1.2% hits. P30291. HeLa Luc-Wee1K328M stability, luciferase luminescence; 100% = proteasome inhibitor MG132 effect;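 active = activation above the mean of all tested compounds plus 3 SD, set per screening run, cut at about 8.8% in these data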;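 note: cells exposed to compound for 20 h before luminescence read; 0% = DMSO alone and 100% = MG132 at 30 µM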
# Target sequence (P30291 whole entry K328M): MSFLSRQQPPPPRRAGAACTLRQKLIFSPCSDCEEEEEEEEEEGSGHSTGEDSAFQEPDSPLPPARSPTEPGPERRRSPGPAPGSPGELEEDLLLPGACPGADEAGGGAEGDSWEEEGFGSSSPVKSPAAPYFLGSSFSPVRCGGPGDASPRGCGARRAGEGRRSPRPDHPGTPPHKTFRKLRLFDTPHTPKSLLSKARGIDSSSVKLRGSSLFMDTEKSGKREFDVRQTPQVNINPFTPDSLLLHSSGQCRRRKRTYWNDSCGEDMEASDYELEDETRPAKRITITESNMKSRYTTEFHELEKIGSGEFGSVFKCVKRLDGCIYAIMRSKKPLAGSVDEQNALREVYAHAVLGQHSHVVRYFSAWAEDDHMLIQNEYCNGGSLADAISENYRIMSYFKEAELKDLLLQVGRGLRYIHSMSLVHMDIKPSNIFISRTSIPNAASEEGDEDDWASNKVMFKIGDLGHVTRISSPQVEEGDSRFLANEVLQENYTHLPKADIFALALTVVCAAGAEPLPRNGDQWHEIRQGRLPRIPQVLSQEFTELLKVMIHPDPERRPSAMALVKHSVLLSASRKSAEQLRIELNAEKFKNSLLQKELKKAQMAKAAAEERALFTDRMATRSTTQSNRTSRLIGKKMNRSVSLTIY
# Autophagy mod = modulators of autophagy. MEF GFP-LC3 puncta imaging; test concentration mostly 10 µM. calls only at 10 µM (by protocol). 190,000 compounds, 0.98% hits. AID 463193;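 active = percentage of spot-positive cells more than 3 SD above its plate mean, without a fluorescence outlier flag or 80% toxicity; inconclusive = no clear call, values can overlap the other calls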;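 note: spot-positive cell cutoff set from DMSO-treated cells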
# b-catenin transl = modulators of beta-catenin nuclear translocation. HeLa beta-catenin nuclear translocation, immunofluorescence imaging. AID 1665. 190,000 compounds, 0.3% hits. nuclear translocation activity, % at 5 µM;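 active = nuclear translocation activity above 50% at 5 µM, with a well cell count of 50 or more; inconclusive = wells under 50 cells across six images, flagged as toxic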;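 note: per-cell ratio of nuclear to cytoplasmic median beta-catenin stain intensity; plate controls were DMSO negative control for no effect and GSK-3 inhibitor IX positive control for full effect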
#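 System: Human HeLa cells, endogenous beta-catenin | Compound dosing: 5 µM primary, 0.02–20 µM confirmation | Timing: 24 h compound exposure at 37°C, 5% CO2 | Measured by: Fluorescence imaging of beta-catenin antibody stain plus DAPI | Read-out basis: % activation of per-cell nuclear versus cytoplasmic median beta-catenin signal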
# Ins promoter up = MIN6 insulin promoter up-regulation. MIN6 insulin promoter-GFP reporter, high-content imaging; active compounds read high. z-score at 5 µM. 190,000 compounds, 0.3% hits;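 active = z-score above 3 at 5 µM with at least 500 cells counted in the well; inconclusive = wells under 500 cells, flagged as cytotoxic or low count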
# MT stabilize HCS = microtubule stabilizers in HeLa cells. HeLa tubulin immunostaining HCS, 24 h; share of cells brighter than vehicle mean+2SD. % tubulin-high responders, % at 10 µM. 200,000 compounds, 0.83% hits. AID 2205;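 active = plate Z-score above 3 for both tubulin-high and condensed-nucleus cell shares, with cell loss under 80%, at 10 µM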;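 note: anti alpha tubulin signal scored within the nucleus-defined area of each cell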
# Numbers without * were called inactive; i = inactive; ? = inconclusive; / = no result given; + = active, no number.
SMILES,Wee1 degr inh,Autophagy mod,b-catenin transl,Ins promoter up,MT stabilize HCS
Cn1cc(CN2C[C@H]3CC[C@H]2C3)c(-c2ccccc2F)n1,1.0,i,0.6,/,1.8
N=c1n(Cc2ccc(Cl)cc2)c2ccccc2n1CC(O)COc1ccccc1 (stereo not given),1.5,i,5.7,-1.38,20.9*
CCN=C1NN=C(c2cc(C)n(CCc3ccccc3)c2C)CS1,4.7,i,/,-0.79,1.8
COc1ccc(-c2csc(C)n2)cc1,9.0*,i,-0.5,/,2.9
Cc1cc(CNC(=O)Cc2ccccc2)c2ccccc2n1,1.0,+,-0.2,-0.19,1.7
C/C=C/c1ccc(OCC(=O)Nc2ccc(C(N)=O)cc2)c(OC)c1,-1.9,i,-1.3,0.35,3.6
COc1ccc(N/C=C/c2nc(SC)nnc2C)cc1,3.0,+,-7.8,0.26,3.0
CCOc1ncccc1C(=O)OCc1ccccc1,0.3,i,-0.6,0.26,8.5
CCOc1cccc(CN2CCN(Cc3ccc(C)o3)C(CCO)C2)c1O (stereo not given),9.3*,i,-0.4,/,4.1
CCOc1ncccc1C(=O)NCc1ccccc1,-2.8,i,/,?,2.9
CCCCCCc1cc2cc(S(=O)(=O)c3ccc(Cl)cc3)c(=O)oc2cc1O,-1.5,i,-0.7,0,3.3
COC(=O)C1=C(N)Oc2cc(N(C)C)ccc2C1c1ccccc1OC (stereo not given),-1.4,i,0.6,-0.35,27.1*
Cc1cccc(-n2ncc3c(NCc4ccco4)ncnc32)c1,6.2,i,45.4,/,28.1*
O=C(NCc1ccco1)C(=O)N1CCCC1,-1.5,i,1.0,0.4,2.1
COc1ccc(/C=N/NC(=O)CCn2cnc(-c3ccccc3)c2-c2ccccc2)cc1,5.0,i,60.1*,0.21,13.7
COc1ccccc1C(=O)N1c2ccccc2Sc2ccccc21,-1.1,i,14.4,-0.28,10.9*
NC(=O)c1ccccc1N=Cc1ccccn1,0.7,i,-1.9,-0.35,5.1
CC(C)(C)c1ccc(OCC(=O)N/N=C/c2ccsc2)cc1,9.2*,i,0.6,-0.15,3.6
CCCCCCCCCCCCOC1OC(CO)C(O)C(O)C1NC(C)=O (stereo not given),-0.4,i,4.1,0.44,2.7
CC1=NN(C(=S)Nc2ccccc2)C(c2ccccc2)C1 (stereo not given),-2.2,i,/,0.96,2.3
O=C(CCn1cccc1)NCc1ccccc1,0.2,i,-3.1,0.53,3.1
CCCC12CN3CCN(CC(C3)/C1=N\NC(=O)c1ccc(F)cc1)C2,3.0,i,2.1,-0.1,2.2
COc1cccc(NC(=S)NCCN2CCOCC2)c1,1.9,i,0.7,0.68,1.7
Cn1nccc1NC(=O)Nc1cccc(Cl)c1Cl,-3.6,/,0.7,/,/
COc1ccc2[nH]c(=O)c(CN(C(=O)C3CCCO3)c3ccc(C)c(C)c3)cc2c1 (stereo not given),9.4*,/,-0.8,/,/
SMILES,Wee1 degr inh,Autophagy mod,b-catenin transl,Ins promoter up,MT stabilize HCS
Cc1ccc(C=Nc2ccccc2C(N)=O)cc1,3.0,+,/,0.24,30.6*
O=C(O)c1ccccc1S,11.8*,i,/,/,6.5
COc1cc(Cl)c(C)cc1NC(=O)COC(=O)c1cc[n+]([O-])cc1,1.8,i,0.5,0.36,2.8
Cc1cc(C(=O)O)c(CSCc2cc(C(=O)O)oc2C)o1,1.5,i,/,/,1.4
Oc1ccccc1/C=N/Nc1nccnc1Cl,1.3,i,/,/,3.8
O=C(N/N=C/c1ccccn1)NC12CC3CC(CC(C3)C1)C2,10.0*,/,-1.7,0.38,/
COCc1ccc([C@@H]2C[C@H]3CN(Cc4ccccc4C)C(=O)[C@]34CCCN24)o1,1.9,i,2.6,/,4.1
CCOc1cc(O)c(-c2[nH]ncc2-c2nc(C)cs2)cc1CC,-2.6,/,0.5,-0.33,/
COc1ccc(Nc2ncnc3c2cnn3-c2ccccc2)cc1OC,-1.3,/,-0.4,1.52,4.0
CCOC(=O)c1sc(NC(=S)NC(=O)c2ccccc2)c(C(=O)OCC)c1C,2.0,+,-1.8,-0.47,6.0
Nc1cccc(C(=O)N/N=C/c2ccsc2)c1,-0.8,i,-2.4,0.42,3.9
CCOC(=O)COc1cccc2c(=O)n(CC(=O)NCc3ccc4c(c3)OCO4)ccc12,9.6*,i,64.3*,1.79,18.6*
c1ccc(-c2cn(-c3ccccc3)c3[n+]2CCS3)cc1,-3.4,i,-1.2,-0.24,2.2
CN(C)c1ccc(/C=C/c2cccc[n+]2[O-])cc1,9.9*,/,-0.9,0.21,/
O=C(Cn1cnc2c(nnn2Cc2ccccc2)c1=O)NCC1CCCO1 (stereo not given),0.7,i,-0.9,0.29,4.1
COc1ccc(-n2c(C)cc(C(=O)CCl)c2C)cc1,1.1,+,-0.5,0.11,6.6
CCOc1ccc(CN2CCN(S(=O)(=O)c3ccc(NC(C)=O)cc3)CC2)cc1,0.3,i,1.4,-0.08,3.1
O=C(O)CCC(=O)c1ccc2c(c1)CCCC2,15.0*,i,4.8,/,2.0
Cc1ccc(N2C(=N)/C(=C3/Nc4ccccc4S3)C(c3ccccc3)C2=O)cc1 (stereo not given),1.2,+,12.4,-0.44,7.7
Cc1nc2ccc([N+](=O)[O-])cc2nc1C,-0.7,i,-0.3,-0.05,8.3
CCOc1c(Cl)cc(CNCC(O)c2ccccc2)cc1OC (stereo not given),0.3,+,0.0,0.07,1.4
CCOC(=O)c1c(C)[nH]c(C2=NNC(=NC3CC3)SC2)c1C,-4.1,i,0.7,0.69,7.1
Cc1ccc(Oc2c(CO)c(-c3ccccc3)nn2C)cc1,-1.1,i,0.6,1.37,17.9*
NCC(O)(c1ccc(Cl)cc1)c1ccc(Cl)cc1,0.1,+,-0.2,-1.1,4.1
Cc1nc2c3cc(Cl)ccc3n(CCN3CCCCC3)c2s1,5.9,+,96.7*,-1.1,24.5*
SMILES,Wee1 degr inh,Autophagy mod,b-catenin transl,Ins promoter up,MT stabilize HCS
COc1cccc2cc(C(C)N(CCCN3CCOCC3)C(=S)Nc3cccc(C)c3C)oc12 (stereo not given),-0.1,i,1.4,-0.58,1.0
COc1c(F)c(F)c(C(=O)Nc2c(C)cc(Br)cc2C)c(F)c1F,-1.2,i,0.7,0.64,1.8
Cc1ccc(/C=C2/NC(=O)N(Cc3ccccc3F)C2=O)s1,7.0,+,1.0,1.76,2.8
COc1ccc(CC(=O)Nc2nc(-c3ccncc3)cs2)cc1,1.6,i,5.4,-0.18,4.6
O=C(CCn1cnc(-c2ccccc2)c1-c1ccccc1)N/N=C/c1ccccc1O,3.9,i,-3.4,0.06,6.6
CCC(=O)c1ccc(OCCn2cnc3ccccc32)cc1,-0.6,i,0.3,-0.76,3.1
